The text below walks through data of ChEMBL document CHEMBL4513216, “Probing the Open Global Health Chemical Diversity Library for Multistage-Active Starting Points for Next-Generation Antimalarials” (ACS Infect Dis, 2020).

The nature of the data set: Toxicity liver stage against HepG2, at 10uM. Type of data set: cell-based. More on the design: test concentration 10 uM, cell line HepG2-A16-CD81EGFP. Conditions: human, HepG2-A16-CD81EGFP cells; read-out: INHIBITION
Put shortly: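 Uninfected HepG2-A16-CD81EGFP cells, 3 × 10^3 per well, 1536-well, plated on prespotted compound at 10 μM final, parasite-free screening media added to match infected plates; puromycin 10 μM positive, DMSO 0.5% negative; run in parallel with 48 h PbLuc assay at 37 °C, 5% CO2; viability by CellTiter-Glo luminescence, normalized to controls.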
On to `Cc1cc(C)c(CNC(=O)N(C)CC2CCCCO2)c(=O)[nH]1` (configuration not stated), for which the cytotoxicity at 10 µM is -8.93%.
In the case of `O=C(Cn1cccn1)NCC1CCN(Cc2cc3ccccc3[nH]2)C1` (configuration not stated), the cytotoxicity at 10 µM was found to be 7.11%.
The result for `Brc1ccc(NCc2ccc(Cn3ccnc3)cc2)nc1` reads 21.8%.
For `O=C(c1cccnc1)N1C[C@H]2CC[C@@H](C1)N(Cc1cccc(Cl)c1F)C2`, the cytotoxicity at 10 µM was -9.24%.
The result for `O=C(NC1(c2cccc(F)c2)CCOCC1)c1ccoc1` reads -9.41%; that for `O=C(c1ccncc1)N1CCN(C(=O)c2coc3ccccc23)CC1`, 4.27%; that for `CC(=O)N[C@@H]1CN(C(=O)c2ccc[nH]2)C[C@H]1c1ccc(C)o1`, 5.16%.
The result for `CCc1nc(-c2ccc(C(=O)N3CCC4(CC3)OCCO4)cc2)no1` reads 4.32%; that for `COc1cc(CCC(=O)NC2CC2)ccc1OCC(F)(F)F`, -8.35%; that for `CC(C)N(Cc1ccccc1)Cc1csc(-c2ncccn2)n1`, 7.76%.
Take `Cc1nc2c(c(NCCN3CCOCC3)n1)CCN(C)C2`: the cytotoxicity at 10 µM came out at 4.09%.
To `CNc1nc(C2CCCN2C(C)=O)nc2c1CCN(CC1CC1)C2` (configuration not stated) belongs -0.361%.
In the case of `COc1cc(C(=O)NCC2CC2)nc2c(C)cc(F)cc12`, the cytotoxicity at 10 µM came out at 7.52%.
The result for `O=S(=O)(Cc1ccccc1)N1CCCn2cnc(CN3CCCC3)c2C1` reads 3.3%; that for `COc1cccc(C=CCCN2CCCN(C(C)=O)CC2)c1`, 6.67%; that for `O=C(CCC1CCN(Cc2ccncc2)CC1)Nc1ccccc1Cl`, -3.9%.
The result for `CCOCC(=O)N1CC[C@H]2OCC[C@@H](c3nnc(C)o3)[C@H]2C1` reads 12%; that for `CC(C(=O)NCCCn1ccnc1)n1cc(Br)cn1` (configuration not stated), -13.8%.
To `O=C(c1cccs1)N1CC[C@H](O)[C@@H]1Cc1ccccc1` belongs -5.99%; to `CC(=O)N1CCC(c2nc3ccc(C)cn3n2)CC1`, 0.819%; to `CCc1nc(C2CCCN(c3nccc(C)n3)C2)no1` (configuration not stated), -2.69%.
On to `O=C(O)c1csc(S(=O)(=O)N2CCCc3cc(OC(F)F)ccc32)c1`, for which the cytotoxicity at 10 µM is -9.69%.
To `CN(C)C(=O)C1CCC2(CCN(C(=O)Nc3ccc(F)cc3)CC2)O1` (configuration not stated) belongs -111%; to `CC(C)Nc1cccc(C(=O)NCC(O)c2ccc(F)cc2F)c1` (configuration not stated), 14.8%; to `Cc1cc(C(=O)N2CCCC(n3ccnc3C)C2)c(C)s1` (configuration not stated), -16%.
The result for `COCCN1CCN(Cc2ccco2)Cc2ccc(C)nc21` reads 0.657%; that for `CCc1nc2n(n1)CCCC2Nc1nc(C(C)C)ns1` (configuration not stated), 3.88%; that for `CN(Cc1ccco1)[C@@H]1CN(Cc2ccccn2)C[C@@H]2CCCO[C@@H]21`, 0.34%.
As to `Fc1cnc(N2CCO[C@H]3CN(CC4CCOC4)C[C@H]32)nc1` (some centres not stated), the cytotoxicity at 10 µM worked out at 12.3%.
The result for `Cc1cc(NC(=O)NCCC(=O)N2CCCc3ccccc32)no1` reads -5.96%; that for `CCCc1nn(Cc2csc(C(C)C)n2)c(=O)o1`, -47.7%.
The result for `O=C(N1CCOCC1)N1C[C@H]2CN(Cc3nccs3)C[C@H]2C1` reads -80.8%.
As to `Cc1cnn(CC2CCCN2c2ccc(C#N)cn2)c1` (configuration not stated), the cytotoxicity at 10 µM came to 14%.
To `OC1CCN(Cc2c(-c3ccco3)[nH]c3ncccc23)CC1` belongs -1.58%; to `CN1CCN(c2cc(CNC(=O)c3cnccn3)ccn2)CC1`, -8.92%; to `COc1ccc(OCCNCc2c(C)nn(C)c2N(C)C)cc1`, -6.63%.
To `O=C(CCn1c(C(F)F)cc2cccnc21)NC1CC1` belongs -1.71%; to `COc1cccc(-n2cc(CN(C)C(=O)c3cc[nH]n3)cn2)c1`, 16.3%.
As for `c1nc2c(c(NC3CCc4ncnn4C3)n1)CCC2` (configuration not stated), the cytotoxicity at 10 µM was -40.7%.
To `CCc1nc(CN2CCCN(c3ncnc4ccsc34)CC2)no1` belongs 64.5%.
With `O=C(C1CC(=O)N(c2ccccc2)C1)N1CCC2(CC1)OCCO2` (configuration not stated), the cytotoxicity at 10 µM is 1.87%.
Regarding `CCCOc1ccc(Cl)cc1CNc1ncnc2oc(C)nc12`, the cytotoxicity at 10 µM was 9.98%.
Turning to `CC(C)NC(=O)CCNC(=O)CCc1cc(Cl)cs1`, the cytotoxicity at 10 µM is -2.59%.
Consider `Cc1nc(C)n(CC2CCCN(CCCS(=O)(=O)N(C)C)C2)n1` (configuration not stated), for which the cytotoxicity at 10 µM was -3.15%.
On to `O=C1NCC2(CCCN(C(=O)Nc3ccc4scnc4c3)CC2)O1` (configuration not stated), for which the cytotoxicity at 10 µM is -5.59%.
The result for `CC(C)CC(CCO)CNC(=O)N1CC(C)(C)C1(C)C` (configuration not stated) reads -2.48%.
To `CSC(C)Cc1c(-c2ccccc2)ncn1CCCNc1cccnc1` (configuration not stated) belongs 15.1%.
To `Cc1nc(C(C)C)sc1C(=O)NCCn1ccnc1` belongs 1.28%; to `CC(C)Cn1cncc1CNC1CCSC1` (configuration not stated), -2.34%; to `CCc1noc(C)c1C(=O)N1CCC2(CCCN(CC(C)(C)C)C2=O)C1` (configuration not stated), 3.75%.
Take `CC(C)c1nc(CN2CCOC(Cn3cncn3)C2)cs1` (configuration not stated): the cytotoxicity at 10 µM was -4.39%.
As for `Cc1cc(CC(=O)NC2CCCN(c3ccccc3Cl)C2=O)n[nH]1` (configuration not stated), the cytotoxicity at 10 µM was 3.55%.
To `O=C(NCCO)C1(Cc2cc(-c3ccc(F)cc3F)no2)CCOCC1` belongs 0.333%; to `Cc1ncsc1C(=O)NC1CCN(Cc2cccnc2)CC1`, -7.49%; to `Cc1nn(C)c(N(C)C)c1CNCc1cccc(Cn2cccn2)c1`, 1.88%.
The result for `CC(O)CN1CCN(C(=O)c2cccc3[nH]ncc23)CC1` (configuration not stated) reads -20.5%; that for `CC1CCCCN1C(=O)c1ccc(Br)s1` (configuration not stated), -8.21%.
To `CC(C)N(Cc1ccc(C#N)cc1)C(=O)Nc1ccncc1` belongs 3.9%; to `CCOc1cccc(CNC(C)c2ccc(-n3ccnc3)cc2)c1O` (configuration not stated), -38.3%.
For `CCOCc1ccccc1NC(=O)NC1CCN(C2CCCC2)C1` (configuration not stated), the cytotoxicity at 10 µM was 9.42%.
The result for `CC(C)(C)c1noc(CN2CCCc3cc(OC(F)(F)F)ccc32)n1` reads -0.813%; that for `O=C(NC1CCCC1)N1C[C@H]2CN(c3ccncc3)C[C@@]2(C(=O)O)C1`, 11.3%; that for `CSCCC(O)C(=O)N1CCC(OCc2cccnc2)CC1` (configuration not stated), 3.96%.
The result for `COCc1nnc(C(=O)N2CCCC(O)C2)o1` (configuration not stated) reads 1.31%.
`Cc1cc(CN2CCN(C(=O)NCc3c(C)noc3C)CC2)on1`: the cytotoxicity at 10 µM is 0.386%.
The result for `Cc1nc(C)n(C2CCCN(C(=O)Cc3csc(C(C)C)n3)C2)n1` (configuration not stated) reads -15.8%; that for `COCC(=O)N1CCC2(COCc3cnc(NCc4ccco4)nc32)C1` (configuration not stated), -1.75%.
On to `CN(C)C[C@]12COC[C@H]1CN(Cc1ccc3c(c1)OCO3)C2`, for which the cytotoxicity at 10 µM is -123%.
To `Cc1cnn(CCC(=O)N2CCCN(c3ncccc3C#N)CC2)c1` belongs 4.11%.
To `O=C1C(NS(=O)(=O)c2ccc(F)cc2)CCN1Cc1ccccc1` (configuration not stated) belongs -3.48%; to `Cc1cccc(-c2noc(CN3CCc4c(ncn4C4CC4)C3)n2)c1`, 4.95%.
To `CC(C)CN1C[C@@H]2CN(c3cnccn3)C[C@@H]2C1=O` belongs -91.6%; to `O=C(c1cnc2ccc(F)cc2c1NCc1ccco1)N1CCCC1`, -54.5%.
On to `Cc1ncsc1CN1C[C@@H](O)[C@](O)(CNC(=O)c2ccccn2)C1`, for which the cytotoxicity at 10 µM was -0.973%.
For the molecule `CC(C)(C)c1coc([C@@H]2COCCN2Cc2ccccn2)n1`, the cytotoxicity at 10 µM was -4.04%.
The result for `Cc1ccc(CC(=O)N2CCOC(c3nc(C(C)(C)C)n[nH]3)C2)cn1` (configuration not stated) reads -5.96%.
The result for `COc1cccc(CN2CCCC2Cn2nc(C)nc2C)c1` (configuration not stated) reads 0.665%; that for `COc1cccc(-n2nc(C(C)=O)c(C(C)=O)c2C)c1`, 9.51%; that for `CCOc1ccccc1C(=O)N(C)C(C)c1ccc(S(C)(=O)=O)cc1` (configuration not stated), 12.9%.
The result for `Cc1cc(C)c2c(NC(C)c3nncn3C3CCCC3)ncnc2n1` (configuration not stated) reads 5.01%; that for `O=C(c1cscn1)N1CCO[C@H]2[C@@H](Oc3ccccn3)CC[C@@H]21`, -109%; that for `COCCCC(=O)Nc1cccnc1N1CCCCC1`, -6.34%.
For the molecule `Cc1ccc(-c2cc(C3CCNCC3)nc(C)n2)cc1`, the cytotoxicity at 10 µM worked out at 9.63%.
`Cc1noc(CN2CCCC2c2noc(C3CC3)n2)n1` (configuration not stated): the cytotoxicity at 10 µM was -23.6%.
As for `CCN1CCC(NC(=O)N(C)Cc2csc3ccccc23)CC1`, the cytotoxicity at 10 µM was -45%.
For `c1cnc(-c2noc(C3CN(Cc4ccc5c(c4)CCO5)C3)n2)nc1`, the cytotoxicity at 10 µM was determined as 0.488%.
Consider `CN(C)CCN1C[C@@H]2CN(c3ccccc3)C[C@@H]2C1=O`, for which the cytotoxicity at 10 µM is -94%.
On to `O=C(O)c1nnn(-c2cccc(C(F)(F)F)c2)c1C1CC1`, for which the cytotoxicity at 10 µM was -2.02%.
To `CCN(CC)C(=O)[C@@H]1C[C@@H](N)CN1c1nc(N2CCCC2)nc(C)c1C` belongs -6.9%; to `CC1CCN(S(=O)(=O)N2CCc3sccc3C2)CC1`, -30.8%.
As to `Cc1ccc(O)c(CNc2cccc(OCCF)c2)n1`, the cytotoxicity at 10 µM is -3.09%.
To `COc1ccc2c(c1)C1(CCN(Cc3ccncc3)CC1)N(C)CC2` belongs -14.2%; to `O=C(NCc1ccccn1)[C@]12COC[C@H]1CN(Cc1cccnc1)C2`, 5.64%; to `COc1ccc(NC(=O)N2CCCCC2c2ncc[nH]2)cc1` (configuration not stated), 10.4%.
To `COC1CCCN(Cc2nc(Cc3ccccc3F)no2)C1` (configuration not stated) belongs -4.23%; to `CC(C)Cc1noc(CC2CCS(=O)(=O)C2)n1` (configuration not stated), 3.03%; to `CCCn1cc(-c2ccnc(NC3CCc4ccccc43)n2)c(C)n1` (configuration not stated), 10.1%.
